Measured values taken from ChEMBL document CHEMBL1165943, “Design and synthesis of new anticancer pyrimidines with multiple-kinase inhibitory effect” (Bioorg Med Chem, 2010).
Active and inactive are the calls of the source. No cut-off for these calls is given here.

Experiments:
CAKI-1 [1] = experiment: Growth inhibition of human Caki1 cells after 48 hrs by sulforhodamine B assay; type: functional, cell-based; conditions: CAKI-1, 48 h
Procedure, shortened: (§1)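 Five-dose SRB assay. Cells in RPMI 1640 with 5% FBS and 2 mM L-glutamine were seeded at 5,000–40,000 cells/well, with a TCA-fixed time-zero plate (Tz) taken at 24 h. Compound stocks were in DMSO, serially diluted 10-fold or ½-log to five concentrations, and incubated 48 h at 37 °C. Plates were stained with SRB and read at 515 nm. IC₅₀ was taken where [(Ti−Tz)/(C−Tz)]×100 = 50.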

BT-549 = experiment: Growth inhibition of human BT549 cells after 48 hrs by sulforhodamine B assay; type: functional, cell-based; conditions: BT-549, 48 h; for CC50: read-out: LC50 (the source's name); procedure, shortened: as §1
HCT-116 [2] = experiment: Cytotoxicity against human HCT116 cells assessed as cell growth at 0.001 uM after 48 hrs by sulforhodamine B assay; type: functional; conditions: HCT-116, 48 h, read-out: Activity
HCT-15 = experiment: Cytotoxicity against human HCT15 cells assessed as cell growth at 0.001 uM after 48 hrs by sulforhodamine B assay; type: functional; conditions: HCT-15, 48 h, read-out: Activity
SN12C = experiment: Cytotoxicity against human SN12C cells assessed as cell growth at 0.001 uM after 48 hrs by sulforhodamine B assay; type: functional; conditions: read-out: Activity
Malme-3M = experiment: Cytotoxicity against human MALME-3M cells assessed as cell growth at 100 nM after 48 hrs by sulforhodamine B assay; type: functional; conditions: read-out: Activity
ACHN = experiment: Cytotoxicity against human ACHN cells assessed as cell growth at 100 nM after 48 hrs by sulforhodamine B assay; type: functional; conditions: read-out: Activity
Procedure, shortened: (§2)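 Cells grown in RPMI 1640 with 5% FBS and 2 mM L-glutamine, seeded at 5,000–40,000 cells/well by doubling time. Time-zero plates TCA-fixed after 24 h. Five concentrations (10-fold or half-log dilutions from DMSO stock) added; 48 h at 37 °C, 5% CO2. Cold TCA fixation (final 10%, 60 min, 4 °C), 0.4% SRB stain, dye solubilized in 10 mM trizma base, A515.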

HCT-116 [3] = experiment: Cytotoxicity against human HCT116 cells assessed as cell growth at 0.01 uM after 48 hrs by sulforhodamine B assay; type: functional; conditions: HCT-116, 48 h, read-out: Activity
SF-539 = experiment: Cytotoxicity against human SF539 cells assessed as cell growth at 0.01 uM after 48 hrs by sulforhodamine B assay; type: functional; conditions: SF-539, 48 h, read-out: Activity
U-251 = experiment: Cytotoxicity against human U251 cells assessed as cell growth at 0.01 uM after 48 hrs by sulforhodamine B assay; type: functional; conditions: U-251, 48 h, read-out: Activity
[4] = target: Tyrosine-protein kinase ABL1 (Homo sapiens) (UniProt P00519); experiment: Inhibition of ABL1 at 10 uM by HotSpot assay
Tyrosine-protein kinase ABL1 (Homo sapiens), sequence (P00519 whole entry): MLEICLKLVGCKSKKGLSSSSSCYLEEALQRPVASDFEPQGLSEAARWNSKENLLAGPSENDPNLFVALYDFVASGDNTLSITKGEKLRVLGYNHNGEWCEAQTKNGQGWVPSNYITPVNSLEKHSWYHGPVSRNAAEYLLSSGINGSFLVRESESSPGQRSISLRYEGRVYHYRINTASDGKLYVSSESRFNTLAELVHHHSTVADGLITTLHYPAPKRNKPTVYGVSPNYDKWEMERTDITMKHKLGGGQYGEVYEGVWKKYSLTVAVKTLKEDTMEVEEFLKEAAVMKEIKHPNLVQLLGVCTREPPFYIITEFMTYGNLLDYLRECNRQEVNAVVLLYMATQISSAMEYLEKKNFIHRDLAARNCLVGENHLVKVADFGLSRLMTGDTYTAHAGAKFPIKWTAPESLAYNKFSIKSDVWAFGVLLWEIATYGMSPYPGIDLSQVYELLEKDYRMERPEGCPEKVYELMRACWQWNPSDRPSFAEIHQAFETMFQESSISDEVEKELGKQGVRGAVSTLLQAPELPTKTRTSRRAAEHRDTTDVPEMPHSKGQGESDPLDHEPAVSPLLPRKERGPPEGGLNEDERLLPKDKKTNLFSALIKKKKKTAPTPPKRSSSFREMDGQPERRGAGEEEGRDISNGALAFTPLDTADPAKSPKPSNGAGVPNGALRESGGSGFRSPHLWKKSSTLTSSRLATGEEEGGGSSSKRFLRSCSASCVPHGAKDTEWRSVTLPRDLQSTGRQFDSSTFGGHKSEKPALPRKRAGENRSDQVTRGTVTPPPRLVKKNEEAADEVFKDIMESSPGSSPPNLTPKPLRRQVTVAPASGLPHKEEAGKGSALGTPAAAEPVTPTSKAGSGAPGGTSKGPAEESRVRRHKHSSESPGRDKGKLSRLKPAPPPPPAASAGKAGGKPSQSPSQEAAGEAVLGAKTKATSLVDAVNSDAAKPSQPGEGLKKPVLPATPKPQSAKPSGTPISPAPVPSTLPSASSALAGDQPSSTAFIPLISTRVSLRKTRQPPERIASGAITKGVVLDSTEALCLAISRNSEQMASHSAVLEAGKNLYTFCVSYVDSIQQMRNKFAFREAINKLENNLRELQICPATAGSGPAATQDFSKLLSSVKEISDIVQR

[5] = target: Mast/stem cell growth factor receptor Kit (Homo sapiens) (UniProt P10721); experiment: Inhibition of c-Kit at 10 uM by HotSpot assay
Mast/stem cell growth factor receptor Kit (Homo sapiens), sequence (P10721 whole entry): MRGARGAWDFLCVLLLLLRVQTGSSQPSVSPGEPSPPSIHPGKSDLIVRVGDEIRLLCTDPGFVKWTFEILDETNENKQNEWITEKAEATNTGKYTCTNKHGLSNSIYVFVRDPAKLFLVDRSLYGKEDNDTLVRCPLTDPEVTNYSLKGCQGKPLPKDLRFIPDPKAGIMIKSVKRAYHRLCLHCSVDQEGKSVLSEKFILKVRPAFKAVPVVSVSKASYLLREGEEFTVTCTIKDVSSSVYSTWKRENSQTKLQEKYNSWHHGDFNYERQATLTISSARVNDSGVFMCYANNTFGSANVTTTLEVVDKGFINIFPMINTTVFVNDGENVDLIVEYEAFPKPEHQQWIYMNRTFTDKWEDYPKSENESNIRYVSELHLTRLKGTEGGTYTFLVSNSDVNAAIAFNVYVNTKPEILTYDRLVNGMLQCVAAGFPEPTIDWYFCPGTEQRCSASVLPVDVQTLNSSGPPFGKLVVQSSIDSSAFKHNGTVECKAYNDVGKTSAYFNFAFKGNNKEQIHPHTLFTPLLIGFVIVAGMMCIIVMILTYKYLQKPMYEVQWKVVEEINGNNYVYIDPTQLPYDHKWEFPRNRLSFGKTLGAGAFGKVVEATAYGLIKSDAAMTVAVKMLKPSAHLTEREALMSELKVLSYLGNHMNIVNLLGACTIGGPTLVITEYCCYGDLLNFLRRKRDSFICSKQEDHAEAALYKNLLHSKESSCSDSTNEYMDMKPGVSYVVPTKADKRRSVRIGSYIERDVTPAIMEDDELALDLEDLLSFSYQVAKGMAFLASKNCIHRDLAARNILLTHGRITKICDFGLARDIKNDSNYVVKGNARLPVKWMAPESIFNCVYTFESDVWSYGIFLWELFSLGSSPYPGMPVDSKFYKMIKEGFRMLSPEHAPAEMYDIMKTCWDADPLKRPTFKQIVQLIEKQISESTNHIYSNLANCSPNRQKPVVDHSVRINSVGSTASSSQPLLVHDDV

[6] = target: Cyclin-dependent kinase 2/cyclin E1 (Homo sapiens) (UniProt P24864+P24941); experiment: Inhibition of CDK2/Cyclin E at 10 uM by HotSpot assay; type: protein-complex assay
K562 = experiment: Cytotoxicity against human K562 cells assessed as cell growth at 1 uM after 48 hrs by sulforhodamine B assay; type: functional; conditions: K562, 48 h, read-out: Activity
OVCAR-4 = experiment: Cytotoxicity against human OVCAR4 cells assessed as cell growth at 0.01 uM after 48 hrs by sulforhodamine B assay; type: functional; conditions: OVCAR-4, 48 h, read-out: Activity
A498 = experiment: Cytotoxicity against human A498 cells assessed as cell growth at 0.01 uM after 48 hrs by sulforhodamine B assay; type: functional; conditions: A498, 48 h, read-out: Activity; procedure, shortened: as §2
CAKI-1 [7] = experiment: Cytotoxicity against human Caki1 cells assessed as cell growth at 0.01 uM after 48 hrs by sulforhodamine B assay; type: functional; conditions: CAKI-1, 48 h, read-out: Activity; procedure, shortened: as §2
LOX IMVI [8] = experiment: Cytotoxicity against human LOXIMVI cells assessed as cell growth at 1 uM after 48 hrs by sulforhodamine B assay; type: functional; conditions: read-out: Activity
[9] = Inhibition of PKA at 10 uM by HotSpot assay
MOLT-4 [10] = experiment: Growth inhibition of human MOLT4 cells after 48 hrs by sulforhodamine B assay; type: functional, cell-based; conditions: MOLT-4, 48 h; for CC50: read-out: LC50 (the source's name)
Procedure, shortened: (§3)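 Cells grown in RPMI 1640 with 5% FBS and 2 mM L-glutamine, seeded at 5,000–40,000 cells/well according to doubling time. After 24 h, time-zero plates are TCA-fixed. Five concentrations (10-fold or ½log dilutions, DMSO stocks) are applied for 48 h at 37 °C, 5% CO₂. Cells are TCA-fixed, SRB-stained and read at 515 nm. IC₅₀ is taken from [(Ti−Tz)/(C−Tz)]×100 = 50.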

CAKI-1 [11] = experiment: Cytotoxicity against human Caki1 cells assessed as cell growth at 1 uM after 48 hrs by sulforhodamine B assay; type: functional; conditions: CAKI-1, 48 h, read-out: Activity; procedure, shortened: as §2
MOLT-4 [12] = experiment: Cytotoxicity against human MOLT4 cells assessed as cell growth at 10 uM after 48 hrs by sulforhodamine B assay; type: functional; conditions: MOLT-4, 48 h, read-out: Activity
HOP-62 = experiment: Growth inhibition of human HOP62 cells after 48 hrs by sulforhodamine B assay; type: functional, cell-based; conditions: HOP-62, 48 h; for CC50: read-out: LC50 (the source's name); procedure, shortened: as §3
LOX IMVI [13] = experiment: Growth inhibition of human LOXIMVI cells after 48 hrs by sulforhodamine B assay; type: functional, cell-based; conditions: for CC50: read-out: LC50 (the source's name); procedure, shortened: as §3
SK-MEL-28 = experiment: Growth inhibition of human SK-MEL-28 cells after 48 hrs by sulforhodamine B assay; type: functional; conditions: SK-MEL-28, 48 h
Procedure, shortened: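 Adherent SK-MEL-28 cells, plated in RPMI 1640 with 5% FBS and 2 mM L-glutamine, get five 10-fold or ½log drug dilutions for 48 h at 37 °C. Cells are fixed with cold TCA (final 10%) for 60 min at 4 °C, stained with 0.4% SRB, solubilized in 10 mM Tris and read at 515 nm. IC50 is solved from [(Ti−Tz)/(C−Tz)]×100 = 50.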

MCF7 [14] = experiment: Growth inhibition of human MCF7 cells after 48 hrs by sulforhodamine B assay; type: functional; conditions: MCF7, 48 h; procedure, shortened: as §3
CCRF-CEM = experiment: Cytotoxicity against human CCRF-CEM cells assessed as cell growth at 100 nM after 48 hrs by sulforhodamine B assay; type: functional; conditions: read-out: Activity
MCF7 [15] = experiment: Cytotoxicity against human MCF7 cells assessed as cell growth at 1 uM after 48 hrs by sulforhodamine B assay; type: functional; conditions: MCF7, 48 h, read-out: Activity
[16] = read-out: LC50 (the source's name)

Row | Structure (SMILES) | GI50 (CAKI-1 [1]) [µM] | IC50 (CAKI-1 [1]) [µM] | LC50 (lethal concentration 50%) (CAKI-1 [1]) [µM] | TGI (CAKI-1 [1]) [µM] | TGI (BT-549) [µM] | CC50 (BT-549) [µM] | growth at 0.001 µM (HCT-116 [2]) [%] | growth at 0.001 µM (HCT-15) [%] | growth at 0.001 µM (SN12C) [%] | growth at 0.1 µM (Malme-3M) [%] | growth at 0.1 µM (ACHN) [%] | growth at 0.01 µM (HCT-116 [3]) [%] | growth at 0.01 µM (SF-539) [%] | growth at 0.01 µM (U-251) [%] | growth at 1 µM (K562) [%] | growth at 0.01 µM (OVCAR-4) [%] | growth at 0.01 µM (A498) [%] | growth at 0.01 µM (CAKI-1 [7]) [%] | growth at 1 µM (LOX IMVI [8]) [%] | GI50 (MOLT-4 [10]) [µM] | other results
1 | CC(=O)Nc1cccc(-c2ccc(-c3ccnc(NC(=O)Nc4cc(C(F)(F)F)cc(C(F)(F)F)c4)n3)cn2)c1.Cl | 2.37 | 2.37 | > 100 | 8.34 | 20.4 | 46.3 | 92 | 96 | 94 | 93 | 93 | 85 | 78 | 90 | -1 | 78 | 92 | 104 | -40 | 1.98 | GI50 (BT-549): 7.07 µM; IC50 (BT-549): 7.07 µM; inhibition [4]: 70%; inhibition [5]: < 50%; inhibition [6]: < 50%; inhibition [9]: < 50%; IC50 (MOLT-4 [10]): 1.98 µM; TGI (MOLT-4 [10]): > 100 µM; CC50 (MOLT-4 [10]): > 100 µM; growth at 1 µM (CAKI-1 [11]): -7%; growth at 10 µM (MOLT-4 [12]): 11%; GI50 (HOP-62): 4.88 µM; IC50 (HOP-62): 4.88 µM; TGI (HOP-62): 26.8 µM; CC50 (HOP-62): > 100 µM; GI50 (LOX IMVI [13]): 1.79 µM; IC50 (LOX IMVI [13]): 1.79 µM; TGI (LOX IMVI [13]): inactive; CC50 (LOX IMVI [13]): > 100 µM
2 | CC(=O)c1ccccc1-c1ccc(-c2ccnc(NC(=O)Nc3cc(N4CCOCC4)cc(C(F)(F)F)c3)n2)cn1 | 6.89 | > 100 | > 100 | > 100 | > 100 | > 100 | 95 | 98 | 93 | 78 | 91 | 95 | 107 | 98 | 79 | 108 | 83 | 92 | 54 | > 100 | TGI (SK-MEL-28): > 100 µM; CC50 (SK-MEL-28; [16]): > 100 µM; GI50 (MCF7 [14]): > 100 µM; TGI (MCF7 [14]): > 100 µM; CC50 (MCF7 [14]; [16]): > 100 µM; growth at 0.1 µM (CCRF-CEM): 87%; IC50 (MOLT-4 [10]): > 100 µM; TGI (MOLT-4 [10]): > 100 µM; CC50 (MOLT-4 [10]): > 100 µM; growth at 1 µM (CAKI-1 [11]): 58%; growth at 1 µM (MCF7 [15]): 90%; growth at 10 µM (MOLT-4 [12]): 101%; GI50 (HOP-62): > 100 µM; IC50 (HOP-62): 4.29 µM; TGI (HOP-62): > 100 µM; CC50 (HOP-62): > 100 µM; GI50 (LOX IMVI [13]): 34.9 µM; IC50 (LOX IMVI [13]): > 100 µM; TGI (LOX IMVI [13]): > 100 µM; CC50 (LOX IMVI [13]): > 100 µM
